Most compounds without a hit are left out; they make up all but 3.1% or so of the library.
PGC1a acetyl inh: modulators of PGC1a acetylation. 350,000 tested, 0.17% active. U2OS PGC1a acetylation, AlphaScreen anti-acetyl-lysine; with virally co-expressed GCN5 acetyltransferase. inhibition, % at 15.6 µM. AID 651687;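 active = every replicate shows inhibition of at least 40%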
FN deposition inh: fibronectin deposition inhibition; 350,000 tested, 0.086% active; inhibition, % at 12.6 µM; AH1F fibroblasts, Alexa488-fibronectin deposition fluorescence, overnight;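 active = mean inhibition across replicates of 30% or more, regardless of how many single replicates reach that level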
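test system = AH1F fibroblasts assembling fluorescent fibronectin matrix | quantity = 10000 AH1F cells per well | buffer or medium = DMEM plus 2% serum, read in PBS | doses = single dose, pinned | incubation = 1 h cell attachment, overnight exposure to compound and label | detection = fluorescence at 485 nm excitation, 525 nm emission | read-out basis = inhibition from reduced deposited-fibronectin fluorescence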
EWS-Fli block: blocks EWS/Fli oncoprotein-driven transcription; inhibition, % at 12.6 µM; 350,000 tested, 0.67% active; AID 651661; A673 NR0B1-luciferase reporter, viability-normalised;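 active = mean inhibition of at least 50% after viability correction, with every replicate also passing that limit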;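 note: firefly luciferase signal divided by Alamar Blue viability fluorescence both relative to DMSO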
Env fusion inh: inhibitors of HIV Env-mediated cell fusion; 360,000 tested, 1.1% active; AID 651610; HeLa-JRFL Env/CEM21 cell fusion, luciferase; inhibition, % at 12.3 µM;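 active = mean replicate inhibition score of at least 50 and every replicate individually at or above 50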
PAX8 inh HTS: PAX8 transcriptional activity inhibition; RMG-I TPO-luciferase reporter, SteadyGlo, 24 h; inhibition, % at 12.6 µM; 360,000 tested, 1.2% active; AID 652154;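 active = mean replicate inhibition at least 60% with every replicate also reaching 60%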;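 note: luciferase light reporting Pax8 driven TPO promoter activity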
FGF22 binding: shifts melting point of recombinant human FGF22; Q9HCT0; recombinant FGF22 thermal shift, SYPRO orange fluorescence; percent of sucrose octasulfate shift, DMSO zero; activity (Tm shift, normalised), % at 9.99 µM; 340,000 tested, 1.5% active;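 active = mean Tm shift, scaled 0 neutral to 100 positive control, at about 1.3% or above, every replicate too, limit read from the data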
Target sequence (Q9HCT0 whole entry, looked up): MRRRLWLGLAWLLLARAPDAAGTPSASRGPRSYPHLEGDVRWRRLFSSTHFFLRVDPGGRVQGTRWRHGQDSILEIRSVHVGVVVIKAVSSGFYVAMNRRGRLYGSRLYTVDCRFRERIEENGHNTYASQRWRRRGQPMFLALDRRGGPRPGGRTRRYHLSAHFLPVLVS
Large screens that a line does not name were inactive; [ ] = remark or other dose.

O=C(O)c1ccccc1CSc1nc2ccccc2n1Cc1ccccc1C(=O)O	FGF22 binding 43.7
COc1ccc(S(=O)(=O)N(C)C[C@H]2Oc3ccc(NS(=O)(=O)c4ccc(C)cc4)cc3C(=O)N([C@H](C)CO)C[C@@H]2C)cc1	none (no result: FN deposition inh, Env fusion inh)
COC(=O)c1ccc(-c2noc(CN(C)CCC3CCCCO3)n2)cc1 (stereo unspecified)	FGF22 binding 43 (no result: PGC1a acetyl inh)
Cc1ccc(C)c(-n2cc(CNCCc3cnccn3)c(-c3ccccc3)n2)c1	none (no result: PGC1a acetyl inh)
C/C=C/c1ccc2c(c1)O[C@H](CN(C)C(=O)c1ccccn1)[C@@H](C)CN([C@@H](C)CO)S2(=O)=O	none (no result: FN deposition inh, PAX8 inh HTS)
O=C(Nc1ccc([N+](=O)[O-])cc1)Nc1ccc(Cl)cc1F	Env fusion inh 66.0
CC(C)(O)C#Cc1ccc(C(=O)N2CCN(c3ccccc3)CC2)cc1	FGF22 binding 43.1 (no result: PGC1a acetyl inh)
COc1cc(C(=O)Nc2cccc(C)n2)ccc1OCC(=O)N1CCOCC1	none (no result: Env fusion inh)
C[C@@H]1CN([C@H](C)CO)C(=O)c2cc(C3=CCCC3)cnc2O[C@H]1CN(C)C(=O)c1cccnc1	none (no result: FN deposition inh)
CC(NC(=O)c1ccc([N+](=O)[O-])o1)C12CC3CC(CC(C3)C1)C2 (stereo unspecified)	PAX8 inh HTS 66 (no result: PGC1a acetyl inh)
C[C@H](NC(=O)C[C@H]1C=C[C@@H](NC(=O)C2CCC2)[C@@H](CO)O1)c1ccccc1	none
CC(C)[C@H](NC(=O)c1ccccc1)C(=O)OCC(=O)Nc1ccc(S(=O)(=O)N2CCOCC2)cc1	FGF22 binding 43 (no result: PGC1a acetyl inh)
COc1cc2nc3n(c(=O)c2cc1OC)-c1cc2ccccc2cc1C(=O)NC3Cc1ccccc1 (stereo unspecified)	none
O=C(Cn1nnc(-c2ccc(F)cc2)n1)N1CCCCC1	none (no result: FN deposition inh)
CC(C)c1nnc(NC(=O)c2nc(S(=O)(=O)Cc3ccccc3)ncc2Cl)s1	EWS-Fli block 63.7 (no result: PGC1a acetyl inh)
CCOc1ccc(C(=O)NCC(=O)OCC(=O)N2CCCC2)cc1	FGF22 binding 43.5 (no result: PGC1a acetyl inh)
CC(C)C[C@H](NC(=O)c1[nH]cnc1C(=O)N[C@@H](Cc1ccccc1)C(=O)OC(C)(C)C)C(=O)OCc1ccccc1	Env fusion inh 58.5
COc1cc2c3c([nH]c2cc1F)C(=O)NCC3	Env fusion inh 59 (no result: PGC1a acetyl inh)
O=C(NCCc1ccccc1)C(c1cccs1)N(C(=O)CCl)c1ccc(Cl)cc1 (stereo unspecified)	PAX8 inh HTS 110.7 (no result: PGC1a acetyl inh, EWS-Fli block)
C[C@@H]1CN([C@H](C)CO)C(=O)c2cc(NS(=O)(=O)c3cccs3)ccc2O[C@@H](C)CCCCO[C@H]1CN(C)Cc1ccc(Cl)c(Cl)c1	PAX8 inh HTS 75.0
COc1cccc(/C=N/NC(=O)c2ccc(-c3ccccc3)cc2)c1O	none (no result: FN deposition inh, EWS-Fli block, Env fusion inh, PAX8 inh HTS, FGF22 binding)
CC(=O)C1CCC2C3CCC4CC(OC(=O)CCC(=O)O)CCC4(C)C3C(=O)CC12C (stereo unspecified)	FGF22 binding 43.8
C[C@@H]1CN([C@@H](C)CO)C(=O)c2ccccc2-c2ccccc2CO[C@@H]1CN(C)S(=O)(=O)c1ccccc1	none (no result: Env fusion inh, PAX8 inh HTS)
CN(C)CCCOc1ccc(-c2ccc3nncn3c2)cn1	none (no result: PGC1a acetyl inh)
O=C(CN1CCCC1)Nc1ccc(F)cc1	FGF22 binding 43
C[C@@H](O)C#Cc1ccc2c(c1)O[C@H](CN(C)C(=O)C1CCC1)[C@@H](C)CN([C@@H](C)CO)S2(=O)=O	none (no result: FN deposition inh, PAX8 inh HTS)
COc1ccc(C(=O)Nc2cccc(-c3nnc(-c4ccco4)o3)c2)cc1	none (no result: FN deposition inh, EWS-Fli block, PAX8 inh HTS, FGF22 binding)
CN1CCN(C(=O)C[C@@H]2CC[C@@H]3[C@H](COC[C@H](O)CN3C(=O)C3CCOCC3)O2)CC1	none
O=C(O)C[C@@H]1C=C[C@@H](NC(=O)Nc2ccccc2)[C@H](CO)O1	Env fusion inh 58[16.7 µM]
C[C@@H]1CN([C@@H](C)CO)S(=O)(=O)c2ccc(-c3ccc(C#N)cc3)cc2O[C@@H]1CN(C)Cc1cccc(F)c1	PAX8 inh HTS 63 (no result: FN deposition inh)
O=C(NC(=S)NNC(=O)c1ccccc1F)c1cccnc1	none
C[C@H]1CCCCO[C@@H](CN(C)Cc2ccccc2)[C@@H](C)CN([C@@H](C)CO)C(=O)c2cc(NS(=O)(=O)c3ccc(Cl)cc3)ccc2O1	PAX8 inh HTS 75 (no result: FGF22 binding)
O=C(Nc1ccc(C(=O)OC2CCCCC2)cc1)c1ccncc1	Env fusion inh 75 (no result: PGC1a acetyl inh)
CC(=O)c1cccc(NC(=S)NCCc2ccc(F)cc2)c1	FGF22 binding 44 (no result: PGC1a acetyl inh)
CCCC#Cc1cnc2c(c1)C(=O)N([C@@H](C)CO)C[C@H](C)[C@H](CN(C)S(=O)(=O)c1cn(C)cn1)O2	none (no result: FN deposition inh, FGF22 binding)
CC(C)(C)OC(=O)NCCCCCc1cn(CC(=O)NCCCCCCCCCCC(=O)N2CCN(C(=O)OC(C)(C)C)CC2)nn1	Env fusion inh 57.0 (no result: PGC1a acetyl inh)
CN1c2ccccc2N(C)C1(C)c1ccccc1	PAX8 inh HTS 91.6 (no result: PGC1a acetyl inh)
O=C(Nc1cccc(Cl)c1)N[C@@H]1CC[C@H](CCNC(=O)C2CCCCC2)O[C@@H]1CO	none
C[C@H]1CN([C@@H](C)CO)C(=O)c2cccc(NC(=O)c3ccncc3)c2O[C@@H]1CN(C)C(=O)Nc1ccc(F)cc1	none (no result: Env fusion inh)
O=C(Nc1ccccc1)Nc1cccc(Cl)c1	none (no result: EWS-Fli block, PAX8 inh HTS, FGF22 binding)
COc1ccc2c(c1)OC[C@H]1[C@H]2N2C(=O)CN(Cc3ccc(C)cc3)C(=O)[C@@]2(C)[C@H]1c1ccccc1	Env fusion inh 87 (no result: PGC1a acetyl inh)
COC(=O)C[C@H]1CC[C@H]2[C@@H](COc3ccc(NC(=O)c4ccc(F)c(F)c4)cc3C(=O)N2C)O1	none (no result: FGF22 binding)
Nc1cc(=O)[nH]c(SCCSc2ccccc2F)n1	none (no result: PGC1a acetyl inh)
COC(=O)CN1C(c2cccc(Cl)c2)=Nc2ccc(Cl)cc2C1c1ccccc1 (stereo unspecified)	Env fusion inh 56.0 (no result: PGC1a acetyl inh)
O=C(COc1ccc(C(=S)N2CCOCC2)cc1)Nc1ccccc1C(F)(F)F	FGF22 binding 44 (no result: PGC1a acetyl inh)
C(=N\Nc1nc2ccccc2[nH]1)/c1cccc2nccnc12	none
C[C@H](CO)N1C[C@H](C)[C@H](CN(C)Cc2ccc(C(=O)O)cc2)Oc2ccc(NC(=O)CCC(F)(F)F)cc2CC1=O	none (no result: FN deposition inh, Env fusion inh)
COc1cc(C(=S)N2CCOCC2)ccc1OC(=O)c1ccccc1	none (no result: PGC1a acetyl inh)
CC1(Oc2ccc3ccccc3c2)CCN(Cc2cccn2-c2nccs2)C1 (stereo unspecified)	Env fusion inh 70.2 (no result: PGC1a acetyl inh)
O=c1c(Cl)c(Cl)cnn1Cc1ccc(F)cc1	none (no result: PGC1a acetyl inh)
Cc1ccc(Cl)cc1NC1=C/C(=N\S(=O)(=O)c2cccs2)c2ccccc2C1=O	Env fusion inh 112.3, PAX8 inh HTS 104.3 (no result: FN deposition inh)
CC(C)NC(=O)N(C)C[C@H]1Oc2ccc(NC(=O)Cc3ccccc3)cc2CC(=O)N([C@H](C)CO)C[C@@H]1C	none (no result: Env fusion inh)
Cc1noc(C)c1S(=O)(=O)Nc1ccc2c(c1)C(=O)N([C@@H](C)CO)C[C@@H](C)[C@@H](CN(C)Cc1ccc(C(=O)O)cc1)OCCCC[C@@H](C)O2	none
CN(C)c1ccc(/C=N/NC(=O)CCc2c[nH]c3ccccc23)cc1	FGF22 binding 44 (no result: PGC1a acetyl inh)

Screening results from PubChem BioAssay.
